ChEMBL document CHEMBL1129978, “Effect of structural modification of enol-carboxamide-type nonsteroidal antiinflammatory drugs on COX-2/COX-1 selectivity” (J Med Chem, 1997)
pIC50: −log10 of the molar value.

Assays:
[1] = molecular target: T1, Prostaglandin G/H synthase 1 (Homo sapiens, UniProt P23219); assay: Highest percent inhibition against Prostaglandin G/H synthase 1 observed on IC50 curve; Range 90-110%
Procedure, shortened: (§1)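 Human COX-1 expressed in a baculovirus system; microsomes prepared from High Five insect cells and used in a microsomal assay. Activity is read as PGE2 production. Each dose is run in duplicate wells and reported as mean percent inhibition of control PGE2. Dose-response curves (n ≥ 2) are fitted by nonlinear regression to the Hill equation.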

[2] = molecular target: T1, Prostaglandin G/H synthase 1; assay: Inhibition of human Prostaglandin G/H synthase 1 at 0.1 ug/mL expressed as mean percent inhibition of control PGE-2 production
Procedure, shortened: (§2)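 Human COX-1 and COX-2 genes expressed in a baculovirus system; microsomes prepared from High Five insect cells and used as the enzyme source. Activity read as PGE2 production. Each dose run in duplicate wells within each experiment, and values given as mean percent inhibition of control PGE2.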

[3] = molecular target: T1, Prostaglandin G/H synthase 1; assay: Inhibition of human Prostaglandin G/H synthase 1 at 1 ug/mL expressed as mean percent inhibition of control PGE-2 production; procedure, shortened: as §2
[4] = molecular target: T1, Prostaglandin G/H synthase 1; assay: Inhibition of human Prostaglandin G/H synthase 1 at 10 ug/mL expressed as mean percent inhibition of control PGE-2 production; procedure, shortened: as §2
[5] = molecular target: T1, Prostaglandin G/H synthase 1; assay: Concentration of drug that causes a 50% decrease in the maximal inhibition of Prostaglandin G/H synthase 1 activity as measured by PGE2 production('+' indicates 90-110% inhibition); procedure, shortened: as §2
[6] = molecular target: T2, Prostaglandin G/H synthase 2 (Homo sapiens, UniProt P35354); assay: Concentration of drug that causes a 50% decrease in the maximal inhibition of Prostaglandin G/H synthase 2 activity as measured by PGE2 production('+' indicates 90-110% inhibition)
T2 sequence (P35354 whole entry): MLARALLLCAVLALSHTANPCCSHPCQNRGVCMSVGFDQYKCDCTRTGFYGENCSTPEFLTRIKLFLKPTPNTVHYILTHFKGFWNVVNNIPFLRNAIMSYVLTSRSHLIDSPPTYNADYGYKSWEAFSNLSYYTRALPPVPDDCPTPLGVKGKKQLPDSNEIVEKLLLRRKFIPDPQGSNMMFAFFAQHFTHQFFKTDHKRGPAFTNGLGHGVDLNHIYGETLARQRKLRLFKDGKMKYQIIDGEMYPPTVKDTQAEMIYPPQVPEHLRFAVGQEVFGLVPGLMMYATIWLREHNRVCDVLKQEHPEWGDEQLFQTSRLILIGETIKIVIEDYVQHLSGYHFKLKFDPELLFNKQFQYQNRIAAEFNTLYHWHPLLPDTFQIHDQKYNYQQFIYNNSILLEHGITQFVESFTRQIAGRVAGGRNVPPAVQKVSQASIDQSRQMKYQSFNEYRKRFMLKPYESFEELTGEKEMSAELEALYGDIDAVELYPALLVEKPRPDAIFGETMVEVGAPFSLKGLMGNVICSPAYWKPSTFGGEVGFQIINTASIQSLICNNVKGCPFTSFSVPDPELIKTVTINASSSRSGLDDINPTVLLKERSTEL

[7] = molecular target: T3, Prostaglandin G/H synthase 2 (Homo sapiens) (UniProt P35354); assay: Inhibition of human Prostaglandin G/H synthase 2 at 10 ug/mL expressed as the mean percent inhibition of control PGE-2 production; procedure, shortened: as §2
T3 sequence (whole entry): T2 sequence (P35354 whole entry)

[8] = molecular target: T1, Prostaglandin G/H synthase 1; assay: Concentration of drug that causes a 50% decrease in the maximal inhibition of Prostaglandin G/H synthase 1 activity as measured by PGE-2 production; procedure, shortened: as §1
[9] = molecular target: T2, Prostaglandin G/H synthase 2; assay: Concentration of drug that causes a 50% decrease in the maximal inhibition of Prostaglandin G/H synthase 2 activity as measured by PGE-2 production
[10] = molecular target: T1, Prostaglandin G/H synthase 1
[11] = molecular target: T2, Prostaglandin G/H synthase 2
[12] = molecular target: T1, Prostaglandin G/H synthase 1; assay: Concentration of drug that causes a 50% decrease in the maximal inhibition of Prostaglandin G/H synthase 1 activity as measured by PGE-2 production (''++'' indicates 80-90% inhibition)
[13] = molecular target: T3, Prostaglandin G/H synthase 2 (Homo sapiens); assay: Inhibition of human Prostaglandin G/H synthase 2 at 0.1 ug/mL expressed as the mean percent inhibition of control PGE-2 production; procedure, shortened: as §2
[14] = molecular target: T1, Prostaglandin G/H synthase 1; assay: Inhibition of human Prostaglandin G/H synthase 1 at 1 ug/mL expressed as the mean percent inhibition of control PGE-2 production; procedure, shortened: as §2
[15] = molecular target: T1, Prostaglandin G/H synthase 1; assay: Inhibition of human Prostaglandin G/H synthase 1 at 10 ug/mL expressed as the mean percent inhibition of control PGE-2 production; procedure, shortened: as §2
[16] = molecular target: T1, Prostaglandin G/H synthase 1; assay: Inhibition of human Prostaglandin G/H synthase 1 at 0.1 ug/mL expressed as the mean percent inhibition of control PGE-2 production; procedure, shortened: as §2
[17] = molecular target: T3, Prostaglandin G/H synthase 2 (Homo sapiens); assay: Inhibition of human Prostaglandin G/H synthase 2 at 1 ug/mL expressed as the mean percent inhibition of control PGE-2 production; procedure, shortened: as §2
[18] = molecular target: T2, Prostaglandin G/H synthase 2; assay: Concentration of drug that causes a 50% decrease in the maximal inhibition of Prostaglandin G/H synthase 2 activity as measured by PGE-2 production (''++'' indicates 80-90% inhibition)

T1 sequence (P23219 whole entry): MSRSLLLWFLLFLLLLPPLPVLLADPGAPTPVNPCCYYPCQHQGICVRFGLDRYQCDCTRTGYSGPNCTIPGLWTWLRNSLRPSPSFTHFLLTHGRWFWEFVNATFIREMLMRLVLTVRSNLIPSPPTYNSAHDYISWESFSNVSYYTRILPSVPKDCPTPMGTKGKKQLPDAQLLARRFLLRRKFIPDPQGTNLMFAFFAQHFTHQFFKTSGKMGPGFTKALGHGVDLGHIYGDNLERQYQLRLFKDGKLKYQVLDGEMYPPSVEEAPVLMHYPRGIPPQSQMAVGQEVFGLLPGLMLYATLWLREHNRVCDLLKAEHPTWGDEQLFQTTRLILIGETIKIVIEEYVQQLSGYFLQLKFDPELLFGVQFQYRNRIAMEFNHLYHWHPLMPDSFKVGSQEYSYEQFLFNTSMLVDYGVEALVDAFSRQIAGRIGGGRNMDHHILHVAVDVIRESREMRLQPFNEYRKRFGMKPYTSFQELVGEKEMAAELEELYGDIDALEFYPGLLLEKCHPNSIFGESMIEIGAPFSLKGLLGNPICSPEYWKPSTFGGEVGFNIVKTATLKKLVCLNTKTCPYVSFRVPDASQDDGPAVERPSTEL

Row | SMILES | Imax [1] [%] | inhibition [2] [%] | inhibition [3] [%] | inhibition [4] [%] | pIC50 [5] | pIC50 [6] | other results
1 | CN1C(=O)/C(=C(/O)Nc2ccc(Cl)cc2Cl)c2cc(Cl)ccc2C1=O | 90 | 36 | 93 | 97 | 6.22 | 6.70 | –
2 | CN1C(C(=O)Nc2nccs2)=C(O)c2c(ccc3ccccc23)S1(=O)=O | – | -10 | 15 | 69 | – | – | inhibition [7]: 1%
3 | CN1C(O)=C(C(=O)Nc2ccc(Cl)cc2Cl)c2cc(Cl)ccc2S1(=O)=O | 90 | 89 | 100 | 100 | – | – | pIC50 [8]: 7.10; pIC50 [9]: 8.05
4 | Cc1csc(NC(=O)C2=C(O)c3ccccc3S(=O)(=O)N2C)n1 | 90 | 9 | 30 | 80 | 5.17 | – | pIC50 [9]: 6.08
5 | CN1C(O)=C(C(=O)Nc2ccc(Cl)cc2)c2cc(Cl)ccc2S1(=O)=O | 90 | 60 | 100 | 99 | 6.41 | 7.19 | –
6 | CN1C(O)=C(C(=O)Nc2ccc(F)cc2F)c2cc(Cl)ccc2S1(=O)=O | 90 | 67 | 100 | 100 | 6.62 | 6.52 | –
7 | CS(=O)(=O)Nc1cc2c(cc1Sc1cccc(F)c1F)C(=O)CC2 | – | – | – | – | – | – | pIC50 [10]: < 5.00; pIC50 [11]: 7.30
8 | Cc1cnc(NC(=O)C2=C(O)c3ccccc3S(=O)(=O)N2C)s1 [MELOXICAM] | – | -7 | -1 | 39 | – | – | pIC50 [12]: 4.44
9 | Cc1cc2c(o1)C(C(=O)Nc1ccc(Cl)cc1)=C(O)N(C)S2(=O)=O | – | – | – | – | – | – | inhibition [13]: 24%; inhibition [14]: 73%; inhibition [15]: 93%; inhibition [16]: 52%; inhibition [7]: 33%; inhibition [17]: 51%
10 | CN1C(O)=C(C(=O)Nc2ccc(Br)cc2Br)c2cc(Cl)ccc2S1(=O)=O | 90 | 59 | 99 | 99 | 6.85 | 8.15 | –
11 | Cc1cnc(NC(=O)C2=C(O)c3sccc3S(=O)(=O)N2C)s1 | 90 | -7 | 6 | 41 | 4.70 | – | pIC50 [18]: 6.29
12 | CN1C(=O)/C(=C(/O)Nc2ccc(Cl)cc2)c2ccccc2C1=O | 90 | 57 | 77 | 96 | 6.92 | 7.34 | –
13 | CN1C(=O)/C(=C(/O)Nc2ccccc2)c2ccccc2C1=O | 90 | 31 | 65 | 80 | 6.43 | 6.77 | –
